# Measured values from ChEMBL document CHEMBL4392868, “Cytotoxic Tigliane Diterpenoids from Croton damayeshu” (J Nat Prod, 2019).
# Where a name gives a salt, the structure may show the parent alone.
# How the values were obtained:
# A549 [1] = experiment: Cytotoxicity against human A549 cells measured after 72 hrs by CCK8 assay; format: functional, cell-based; conditions: A549, 72 h
# Summary of the method: (§1)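 Human tumor cell lines A549 and HL-60 were assayed in vitro for cytotoxicity by the CCK-8 colorimetric method. Adriamycin served as the positive control, and IC50 values are reported in μM.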
# HL-60 [2] = experiment: Cytotoxicity against human HL60 cells assessed as inhibition of cell growth at 10 uM measured after 72 hrs by CCK8 assay relative to control; format: functional; conditions: HL-60, 72 h
# A549 [3] = experiment: Cytotoxicity against human A549 cells assessed as inhibition of cell growth at 10 uM measured after 72 hrs by CCK8 assay relative to control; format: functional; conditions: A549, 72 h
# HL-60 [4] = experiment: Cytotoxicity against human HL60 cells measured after 72 hrs by CCK8 assay; format: functional, cell-based; conditions: HL-60, 72 h; summary of the method: as §1
Structure (SMILES),IC50 (A549 [1]) [µM],inhibition at 10 µM (HL-60 [2]) [%],inhibition at 10 µM (A549 [3]) [%],IC50 (HL-60 [4]) [µM]
CC[C@H](C)C(=O)O[C@@]12[C@H](O)[C@@H](C)[C@]3(O)[C@@H]4C=C(C)C(=O)[C@@H]4CC(C=O)=C[C@H]3[C@@H]1C2(C)C,0.9,< 50,–,–
C/C=C(\C)C(=O)O[C@@H]1[C@@H](C)[C@]2(O)[C@@H]3C=C(C)C(=O)[C@@H]3CC(CO)=C[C@H]2[C@@H]2C(C)(C)[C@]12OC(=O)[C@@H](C)CC,18.3,< 50,–,–
C/C=C(\C)C(=O)O[C@@H]1[C@@H](C)[C@]2(O)[C@@H]3C=C(C)C(=O)[C@@H]3CC(CO)=C[C@H]2[C@@H]2C(C)(C)[C@]12OC(=O)[C@@H](C)[C@@H](C)O,–,< 50,< 50,–
CC[C@H](C)C(=O)O[C@@]12[C@H](O)[C@@H](C)[C@]3(O)[C@@H]4C=C(C)C(=O)[C@@H]4CC(CO)=C[C@H]3[C@@H]1C2(C)C,–,< 50,< 50,–
CC1=C[C@@H]2[C@@H](CC(C=O)=C[C@H]3[C@@H]4C(C)(C)[C@]4(OC(=O)C(C)C)[C@H](O)[C@@H](C)[C@]23O)C1=O,–,< 50,< 50,–
COc1cccc2c1C(=O)c1c(O)c3c(c(O)c1C2=O)C[C@@](O)(C(=O)CO)C[C@@H]3O[C@H]1C[C@H](N)[C@H](O)[C@H](C)O1 [DOXORUBICIN HYDROCHLORIDE],0.4,–,–,0.08
CC[C@H](C)C(=O)O[C@@H]1[C@@H](C)[C@]2(O)[C@@H]3C=C(C)C(=O)[C@@H]3CC(CO)=C[C@H]2[C@@H]2C(C)(C)[C@]12OC(=O)[C@@H](C)CC,4.6,–,–,18.9
C/C=C(\C)C(=O)O[C@@H]1[C@@H](C)[C@]2(O)[C@@H]3C=C(C)C(=O)[C@@H]3CC(CO)=C[C@H]2[C@@H]2C(C)(C)[C@]12OC(C)=O,–,< 50,< 50,–
C/C=C(\C)C(=O)O[C@@H]1[C@@H](C)[C@]2(O)[C@@H]3C=C(C)C(=O)[C@@H]3CC(CO)=C[C@H]2[C@@H]2C(C)(C)[C@]12OC(=O)C(C)C,1.9,–,–,1.8
CC[C@H](C)C(=O)O[C@@]12[C@H](OC(=O)c3ccccc3)[C@@H](C)[C@]3(O)[C@@H]4C=C(C)C(=O)[C@@H]4CC(CO)=C[C@H]3[C@@H]1C2(C)C,4.1,–,–,22.7
C/C=C(\C)C(=O)O[C@@H]1[C@@H](C)[C@]2(O)[C@@H]3C=C(C)C(=O)[C@@H]3CC(C=O)=C[C@H]2[C@@H]2C(C)(C)[C@]12OC(=O)[C@@H](C)CC,1.3,–,–,2.4
CC1=C[C@@H]2[C@@H](CC(CO)=C[C@H]3[C@@H]4C(C)(C)[C@]4(OC(=O)C(C)C)[C@H](O)[C@@H](C)[C@]23O)C1=O,–,< 50,< 50,–
CC1=C[C@@H]2[C@@H](CC(CO)=C[C@H]3[C@@H]4C(C)(C)[C@]4(OC(=O)[C@@H](C)[C@@H](C)O)[C@H](O)[C@@H](C)[C@]23O)C1=O,–,< 50,< 50,–
CC[C@H](C)C(=O)O[C@@H]1[C@@H](C)[C@]2(O)[C@@H]3C=C(C)C(=O)[C@@H]3CC(CO)=C[C@H]2[C@@H]2C(C)(C)[C@]12OC(=O)C(C)C,3.7,< 50,–,–
